Calls of active or inactive are those of the source. The calls are words filed in the database; no cut-off is given here.
What was measured:
Hepatitis C virus [1] = experiment: Antiviral activity against HCV infected in human Huh-7 cells assessed as reduction in viral replication measured after 48 hrs by luciferase reporter gene assay; type: functional, organism-based, Hepacivirus hominis; details: Huh-7, 48 h
Procedure, shortened: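 Replicon-bearing Huh7 cells seeded at 10,000/well and allowed to attach for 24 h at 37 °C. Triplicate biological wells then treated 48 h with compound in DMEM, 10% FBS, 0.5% DMSO final. Bright-Glo luminescence expressed relative to untreated cells. IC50 from a four-parameter logistic fit.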

[2] = Cytotoxicity against human Huh-7 cells assessed as reduction in cell viability measured after 48 hrs by celltiter-glo assay; type: cell-based; details: read-out: TC50
[3] = Cytotoxicity against human Huh-7 cells assessed as reduction in cell viability measured after 48 hrs in presence of ENT1 inhibitor NBTI […]; type: cell-based; details: with NBTI (ENT1 inhibitor; concentration not stated), read-out: TC50
[4] = Toxicity in human Huh-7 cells assessed as reduction in cell viability measured after 96 hrs by celltiter-glo assay; type: cell-based; details: read-out: TC50
HepG2 = experiment: Cytotoxicity against human HepG2 cells assessed as reduction in cell viability measured after 96 hrs by celltiter-glo assay; type: functional; details: read-out: TC50 (the source's name)
[5] = Cytotoxicity against HEK293 cells assessed as reduction in cell viability measured after 96 hrs by celltiter-glo assay; type: cell-based; details: human, read-out: TC50
[6] = Cytotoxicity against human MCF7 cells assessed as reduction in cell viability measured after 96 hrs by celltiter-glo assay; type: cell-based; details: read-out: TC50
[7] = Ratio of gemcitabine TC50 to test compound TC50 for cytotoxicity against human MCF7 cells assessed as reduction in cell viability; type: cell-based
Hepatitis C virus [8] = experiment: Antiviral activity against HCV infected in human Huh-7 cells assessed as reduction in viral replication at 25 to 1000 nM measured after 48 hrs in presence of cytidine by luciferase reporter gene assay; type: functional, organism-based; details: Hepacivirus hominis, dose 25-1000 nM
Procedure, shortened: (§1)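 Huh7 cells carrying an HCV luciferase replicon, grown in DMEM with 10% FBS and G418. Cells treated 48 h continuously with compound at 25–1,000 nM, either alone or together with 50 µM cytidine or 2′-deoxycytidine. Luciferase activity read in lysates. Three biological replicates, SD.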

Hepatitis C virus [9] = experiment: Antiviral activity against HCV infected in human Huh-7 cells assessed as reduction in viral replication at 25 to 1000 nM measured after 48 hrs in presence of deoxycytidine by luciferase reporter gene assay; type: functional, organism-based; details: Hepacivirus hominis, dose 25-1000 nM; procedure, shortened: as §1
[10] = Cytotoxicity against human BXPC-3 cells assessed as reduction in cell viability measured after 96 hrs by celltiter-glo assay; type: cell-based; details: read-out: TC50
[11] = Ratio of gemcitabine TC50 to test compound TC50 for cytotoxicity against human BXPC-3 cells assessed as reduction in cell viability; type: cell-based
[12] = Stability in pH 1 aqueous buffer assessed as parent compound remaining at 200 uM measured after 4 hrs by UV spectrophotometry; type: physicochemical; details: read-out: Stabilty
Procedure, shortened: (§2)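 Compound diluted to […] in aqueous buffers at pH 1.0, 2.0, 4.0, 6.0 or 8.0 and held 4 h at 40 °C. Intact prodrug separated by reverse-phase HPLC. 260 nm peak area after incubation compared with untreated prodrug, giving % remaining.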

[13] = Stability in pH 2 aqueous buffer assessed as parent compound remaining at 200 uM measured after 4 hrs by UV spectrophotometry; type: physicochemical; details: read-out: Stabilty; procedure, shortened: as §2
[14] = Stability in pH 4 aqueous buffer assessed as parent compound remaining at 200 uM measured after 4 hrs by UV spectrophotometry; type: physicochemical; details: read-out: Stabilty; procedure, shortened: as §2
[15] = Stability in pH 6 aqueous buffer assessed as parent compound remaining at 200 uM measured after 4 hrs by UV spectrophotometry; type: physicochemical; details: read-out: Stabilty; procedure, shortened: as §2
[16] = Stability in pH 8 aqueous buffer assessed as parent compound remaining at 200 uM measured after 4 hrs by UV spectrophotometry; type: physicochemical; details: read-out: Stabilty; procedure, shortened: as §2
Hepatitis C virus [17] = experiment: Antiviral activity against HCV infected in human Huh-7 cells assessed as reduction in viral replication at 500 nM measured after 24 to 30 hrs by luciferase reporter gene assay; type: functional, Hepacivirus hominis; design: scale not given: the % may be the effect or the level left; details: time 24-30 hrs
Procedure, shortened: (§3)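 Huh7 luciferase replicon cells treated with 500 nM compound or mock for up to 48 h. Cells were lysed at various times and the lysates snap-frozen in liquid nitrogen. All lysates were then assayed for luciferase together.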

Hepatitis C virus [18] = experiment: Antiviral activity against HCV infected in human Huh-7 cells assessed as reduction in viral replication at 500 nM measured after 48 hrs by luciferase reporter gene assay; type: functional, organism-based; details: Hepacivirus hominis; procedure, shortened: as §3
Hepatitis C virus [19] = experiment: Antiviral activity against HCV infected in human Huh-7 cells assessed as reduction in viral replication preincubated for 2 hrs followed by replacement with fresh culture medium and measured after 46 hrs by luciferase reporter gene assay; type: functional, organism-based, Hepacivirus hominis
Procedure, shortened: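 HCV luciferase-replicon Huh7 cells were seeded at 10,000 cells/well and allowed 24 h to attach. Three biological replicates were exposed to graded compound in DMEM/10% FBS/0.5% DMSO for 2 h only, then the medium was replaced with fresh growth medium for 46 h at 37 °C.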

Hepatitis C virus [20] = experiment: Ratio of IC50 for antiviral activity against HCV infected in human Huh-7 cells assessed as reduction in viral replication preincubated for 2 hrs followed by replacement with fresh culture medium and measured after 46 hrs by luciferase reporter gene assay to IC50 for antiviral activity against HCV infected in human Huh-7 cells assessed as reduction in viral replication measured after 48 hrs by …; type: functional, Hepacivirus hominis

Structure (SMILES) | IC50 (Hepatitis C virus [1]) [nM] | CC50 at 48 h [2] [µM] | other results
O=C(Nc1ccn([C@@H]2O[C@H](CO)[C@@H](O)C2(F)F)c(=O)n1)c1c(Br)ccc2c1OCO2 | 340 | 2210 | –
O=C(Nc1ccn([C@@H]2O[C@H](CO)[C@@H](O)C2(F)F)c(=O)n1)c1ccc2cc(Br)ccc2c1 | 185 | 74 | –
O=C(Nc1ccn([C@@H]2O[C@H](CO)[C@@H](O)C2(F)F)c(=O)n1)c1ccc2ccccc2c1 | 126 | 125 | –
COc1cccc(OC)c1C(=O)Nc1ccn([C@@H]2O[C@H](CO)[C@@H](O)C2(F)F)c(=O)n1 | 451 | 4580 | –
COc1ccc2cc(C(=O)Nc3ccn([C@@H]4O[C@H](CO)[C@@H](O)C4(F)F)c(=O)n3)ccc2c1 | 93.5 | 168 | –
COc1cc(OC)cc(C(=O)Nc2ccn([C@@H]3O[C@H](CO)[C@@H](O)C3(F)F)c(=O)n2)c1 | 73.4 | 962 | CC50 at 96 h [4]: 18.5 µM; CC50 (HepG2): 3 µM; CC50 at 96 h [5]: 4 µM; CC50 at 96 h [6]: 1.6 µM; selectivity ratio [7]: ≤ 24; Activity (Hepatitis C virus [8]): inactive; Activity (Hepatitis C virus [9]): inactive
Cc1cc2c(cc1C(=O)Nc1ccn([C@@H]3O[C@H](CO)[C@@H](O)C3(F)F)c(=O)n1)OCCO2 | 1690 | 626 | –
O=C(Nc1ccn([C@@H]2O[C@H](CO)[C@@H](O)C2(F)F)c(=O)n1)c1ccc2c(c1)OCCO2 | 127 | 855 | CC50 at 96 h [4]: 3.3 µM; CC50 (HepG2): 1.1 µM; CC50 at 96 h [5]: 5.6 µM; CC50 at 96 h [6]: 1.4 µM; CC50 at 96 h [10]: 1.2 µM; selectivity ratio [7]: ≤ 24; selectivity ratio [11]: ≤ 620; remaining at 4 h, 200 µM [12]: 71%; remaining at 4 h, 200 µM [13]: 100%; remaining at 4 h, 200 µM [14]: 100%; remaining at 4 h, 200 µM [15]: 100%; remaining at 4 h, 200 µM [16]: 100%
O=C(Nc1ccn([C@@H]2O[C@H](CO)[C@@H](O)C2(F)F)c(=O)n1)c1ccc2c(c1)CCO2 | 145 | 954 | –
O=C(Nc1ccn([C@@H]2O[C@H](CO)[C@@H](O)C2(F)F)c(=O)n1)c1cccc2c1CCCC2 | 161 | 92 | –
CC1(C)Cc2ccc(C(=O)Nc3ccn([C@@H]4O[C@H](CO)[C@@H](O)C4(F)F)c(=O)n3)cc2O1 | 177 | 1160 | –
O=C(Nc1ccn([C@@H]2O[C@H](CO)[C@@H](O)C2(F)F)c(=O)n1)c1ccc2c(c1)OCO2 | 59.8 | 470 | CC50 at 96 h [4]: 7 µM; CC50 (HepG2): 2.8 µM; CC50 at 96 h [5]: 4.1 µM; CC50 at 96 h [6]: 1.2 µM; CC50 at 96 h [10]: 0.72 µM; selectivity ratio [7]: ≤ 24; selectivity ratio [11]: ≤ 620; IC50 (Hepatitis C virus [19]): 3.1 µM; Ratio IC50 (Hepatitis C virus [20]): 51; CC50 at 48 h [3]: 440 µM; remaining at 4 h, 200 µM [12]: 64%; remaining at 4 h, 200 µM [13]: 100%; remaining at 4 h, 200 µM [14]: 100%; remaining at 4 h, 200 µM [15]: 100%; remaining at 4 h, 200 µM [16]: 92%

Further molecules by falling IC50 (Hepatitis C virus [1]), results first:

IC50 (Hepatitis C virus [1]) [nM] | Structure (SMILES) | CC50 at 48 h [2] [µM] | other results
91.5 | O=C(Nc1ccn([C@@H]2O[C@H](CO)[C@@H](O)C2(F)F)c(=O)n1)c1ccc2c(c1)OCCCO2 | 881 | –
86 | O=C(Nc1ccn([C@@H]2O[C@H](CO)[C@@H](O)C2(F)F)c(=O)n1)c1ccc2c(c1)CCCC2 | 132 | –
77.5 | O=C(Nc1ccn([C@@H]2O[C@H](CO)[C@@H](O)C2(F)F)c(=O)n1)c1ccc(Cl)cc1Cl | > 100 | –
60 | COc1ccc(C(=O)Nc2ccn([C@@H]3O[C@H](CO)[C@@H](O)C3(F)F)c(=O)n2)cc1 | 572 | –
58.6 | O=C(Nc1ccn([C@@H]2O[C@H](CO)[C@@H](O)C2(F)F)c(=O)n1)c1ccc2c(c1)CCC2 | 378 | –
58.4 | CCc1ccc(C(=O)Nc2ccn([C@@H]3O[C@H](CO)[C@@H](O)C3(F)F)c(=O)n2)cc1 | 490 | CC50 at 48 h [3]: 360 µM
46.7 | O=C(Nc1ccn([C@@H]2O[C@H](CO)[C@@H](O)C2(F)F)c(=O)n1)c1cc2c(cc1[N+](=O)[O-])OCO2 | > 500 | –
46.4 | O=C(Nc1ccn([C@@H]2O[C@H](CO)[C@@H](O)C2(F)F)c(=O)n1)c1ccc2c(c1)OC(F)(F)O2 | 188 | –
43.1 | Cc1ccc(C(=O)Nc2ccn([C@@H]3O[C@H](CO)[C@@H](O)C3(F)F)c(=O)n2)cc1 | 329 | CC50 at 48 h [3]: 240 µM
37.6 | O=C(Nc1ccn([C@@H]2O[C@H](CO)[C@@H](O)C2(F)F)c(=O)n1)c1ccc(Cl)cc1 | 138 | –
25.5 | O=C(Nc1ccn([C@@H]2O[C@H](CO)[C@@H](O)C2(F)F)c(=O)n1)c1cc(Cl)cc(Cl)c1 | 110 | CC50 at 96 h [4]: 4.2 µM; CC50 (HepG2): 0.6 µM; CC50 at 96 h [5]: 1.2 µM; CC50 at 96 h [6]: 0.33 µM; selectivity ratio [7]: ≤ 24; Activity (Hepatitis C virus [8]): inactive; Activity (Hepatitis C virus [9]): inactive; Activity (Hepatitis C virus [17]): 50%; Activity (Hepatitis C virus [18]): Active; remaining at 4 h, 200 µM [12]: 35%; remaining at 4 h, 200 µM [13]: 82%; remaining at 4 h, 200 µM [14]: 98.4%; remaining at 4 h, 200 µM [15]: 99.6%; remaining at 4 h, 200 µM [16]: 35.4%
19.3 | COc1c(Cl)cc(C(=O)Nc2ccn([C@@H]3O[C@H](CO)[C@@H](O)C3(F)F)c(=O)n2)cc1Cl | > 100 | –
17.4 | O=C(Nc1ccn([C@@H]2O[C@H](CO)[C@@H](O)C2(F)F)c(=O)n1)c1ccc(Cl)c(Cl)c1 | > 100 | –
12.8 | O=C(Nc1ccn([C@@H]2O[C@H](CO)[C@@H](O)C2(F)F)c(=O)n1)c1ccc2c(c1)C(=O)c1ccccc1C2=O | 249 | –
10 | O=C(Nc1ccn([C@@H]2O[C@H](CO)[C@@H](O)C2(F)F)c(=O)n1)C1Cc2ccccc2C1 | > 500 | –
0.031 | COC(=O)N[C@H](C(=O)N1CCC[C@H]1c1ncc(-c2ccc(-c3ccc(-c4cnc([C@@H]5CCCN5C(=O)[C@@H](NC(=O)OC)C(C)C)[nH]4)cc3)cc2)[nH]1)C(C)C | – | –

Source: ChEMBL document CHEMBL4732148 (Eur J Med Chem, 2021)
